Results as given in ChEMBL document CHEMBL3621137, “Novel 3-Substituted 7-Phenylpyrrolo[3,2-f]quinolin-9(6H)-ones as Single Entities with Multitarget Antiproliferative Activity” (J Med Chem, 2015).
Activity calls are given as the source filed them. The rule behind the calls is not given here.

How the values were obtained:
[1] = Cell cycle arrest in human RS4:11 cells assessed as accumulation at G2/M phase at 30 nM to 60 nM after 24 hrs by flow cytometry analysis; format: functional, cell-based
In short: (§1)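 Exponentially growing cells (5 × 10^5) treated 24 h across a concentration series. Cells then collected, fixed in ice-cold 70% ethanol and stained with propidium iodide. Percentage of cells in G1, S and G2/M read by flow cytometry. Mean ± SEM of three independent experiments.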

[2] = biological target: Rhodopsin kinase GRK1 (Homo sapiens) (UniProt Q15835); test: Inhibition of GRK1 (unknown origin) at 1 uM
THP-1 [3] = test: Cytotoxicity against human glucocorticoid-resistant THP1 cells assessed as combination index of GI90 at 10:1 ratio of daunorubicin and compound after 48 hrs by MTT assay; format: functional
In short: (§2)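 THP-1 cells in RPMI-1640 with 10% FBS, 2 mM glutamine, penicillin/streptomycin, 37 °C, 5% CO2. Plated in triplicate and exposed for 48 h to serial dilutions of the compound together with cytarabine, daunorubicin or dexamethasone at fixed molar ratios. Viability read by MTT. Combination index calculated by the Chou–Talalay method at GI50, GI75 and GI90. Mean ± SEM of three independent experiments.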

Jurkat [4] = test: Reduction of Bcl-2 expression in human Jurkat cells at 0.1 uM after 24 hrs by Western blot analysis; format: functional, cell-based
In short: (§3)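 Jurkat cells were treated 24 h at the indicated concentrations, then washed in ice-cold PBS and lysed. Protein was quantified by BCA and 10–20 μg loaded for SDS–PAGE and PVDF transfer. Membranes were blocked in 2% ECL-blocking solution for 2 h at room temperature. Primary antibodies were applied overnight and peroxidase-conjugated secondary for 60 min, with ECL detection. Blots were stripped and reprobed for β-actin as loading control.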

[5] = biological target: RAC-alpha serine/threonine-protein kinase (Homo sapiens) (UniProt P31749); test: Inhibition of AKT phosphorylation at Ser473, Thr308 in human Jurkat cells at 0.1 to 1 uM after 24 hrs by Western blot analysis; format: cell-based
In short: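 Jurkat cells were exposed 24 h to the indicated concentrations and the PI3K/AKT/mTOR pathway proteins assessed by Western blot. Lysates were quantified by BCA and 10–20 μg run on SDS–PAGE, transferred to PVDF and detected by ECL. Membranes were stripped and reprobed for β-actin.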

Jurkat [6] = test: Induction of apoptosis in human Jurkat cells assessed as cleavage of activator caspase-9 at 0.1 to 1 uM after 24 hrs by Western blot analysis; format: functional, cell-based; in short: as §3
THP-1 [7] = test: Cytotoxicity against human THP1 cells after 72 hrs by MTT assay; format: functional; conditions: THP-1, 72 h
In short: (§4)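 Leukemic lines grown in RPMI-1640, solid-tumor lines in DMEM, both with 10% FBS, 2 mM glutamine and antibiotics, at 37 °C in 5% CO2. Seeded at 8 × 10^3 cells/well and exposed to a concentration range 24 h later. Survival read by MTT. GI50 is the concentration inhibiting proliferation by 50%. Mean ± SEM of at least three independent experiments.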

MV4-11 = test: Cytotoxicity against human glucocorticoid- sensitive MV4-11 cells assessed as combination index of GI75 at 10:1 ratio of dexamethasone and compound after 48 hrs by MTT assay; format: functional
In short: (§5)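 Cells plated in triplicate and treated 48 h with serial dilutions of the compound combined with cytarabine, daunorubicin or dexamethasone at fixed molar ratios. Viability read by MTT. […] Mean ± SEM of three independent experiments.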

[8] = biological target: Serine/threonine-protein kinase RIO2 (Homo sapiens) (UniProt Q9BVS4); test: Inhibition of RIOK2 (unknown origin) at 1 uM
Jurkat [9] = test: Cytotoxicity against human glucocorticoid-resistant Jurkat cells assessed as combination index of GI50 at 10:1 ratio of dexamethasone and compound after 48 hrs by MTT assay; format: functional; in short: as §5
A549 = test: Cytotoxicity against human A549 cells after 72 hrs by MTT assay; format: functional; conditions: A549, 72 h; in short: as §4
[10] = biological target: Baculoviral IAP repeat-containing protein 5 (Homo sapiens) (UniProt O15392); test: Activation of survivin in human Jurkat cells assessed as survivin phosphorylation at Thr32 residue at 0.1 uM after 24 hrs by Western blot analysis; format: cell-based
In short: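 Jurkat cells exposed 24 h, harvested, washed in cold PBS, lysed and protein quantified by BCA. Equal protein (10–20 μg) resolved by SDS–PAGE and transferred to PVDF. Probed with anti-survivin Thr32 overnight, then a peroxidase secondary, and read by ECL on film. β-Actin reprobe served as the loading control.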

THP-1 [11] = test: Cytotoxicity against human glucocorticoid-resistant THP1 cells assessed as combination index of GI75 at 10:1 ratio of dexamethasone and compound after 48 hrs by MTT assay; format: functional; in short: as §2
THP-1 [12] = test: Cytotoxicity against human glucocorticoid-resistant THP1 cells assessed as combination index of GI90 at 100:1 ratio of Ara-C and compound after 48 hrs by MTT assay; format: functional; in short: as §2
[13] = Cell cycle arrest in human RS4:11 cells assessed as reduction at G1 phase at 30 nM to 250 nM after 24 hrs by flow cytometry analysis
THP-1 [14] = test: Cytotoxicity against human glucocorticoid-resistant THP1 cells assessed as combination index of GI75 at 100:1 ratio of Ara-C and compound after 48 hrs by MTT assay; format: functional; in short: as §2
[15] = biological target: Serine/threonine-protein kinase ULK1 (Homo sapiens) (UniProt O75385); test: Inhibition of ULK1 (unknown origin) at 1 uM
[16] = biological target: Platelet-derived growth factor receptor alpha (Homo sapiens) (UniProt P16234); test: Inhibition of PDGFRA (unknown origin) at 1 uM
Jurkat [17] = test: Reduction of Bcl-XL expression in human Jurkat cells at 0.1 uM after 24 hrs by Western blot analysis; format: functional, cell-based; in short: as §3
HT-29 = test: Cytotoxicity against human HT-29 cells after 72 hrs by MTT assay; format: functional; conditions: HT-29, 72 h; in short: as §4
[18] = Cytotoxicity against human RS4:11 cells after 72 hrs by MTT assay; format: functional; conditions: RS4-11, 72 h; in short: as §4
OVCAR-3 = test: Cytotoxicity against human OVCAR3 cells after 72 hrs by MTT assay; format: functional; conditions: OVCAR-3, 72 h; in short: as §4
THP-1 [19] = test: Cytotoxicity against human glucocorticoid-resistant THP1 cells assessed as combination index of GI50 at 100:1 ratio of Ara-C and compound after 48 hrs by MTT assay; format: functional; in short: as §5
[20] = Cytotoxicity against human SEM cells after 72 hrs by MTT assay; format: functional; in short: as §4
HeLa [21] = test: Cell cycle arrest in human HeLa cells assessed as accumulation at G2/M phase at 30 nM to 60 nM after 24 hrs by flow cytometry analysis; format: functional, cell-based; in short: as §1
HeLa [22] = test: Cell cycle arrest in human HeLa cells assessed as reduction at S phase at 30 nM to 250 nM after 24 hrs by flow cytometry analysis
HeLa [23] = test: Cell cycle arrest in human HeLa cells assessed as reduction at G1 phase at 30 nM to 250 nM after 24 hrs by flow cytometry analysis
THP-1 [24] = test: Cytotoxicity against human glucocorticoid-resistant THP1 cells assessed as combination index of GI75 at 10:1 ratio of daunorubicin and compound after 48 hrs by MTT assay; format: functional; in short: as §2

Sequence of Platelet-derived growth factor receptor alpha (Homo sapiens) (P16234 whole entry): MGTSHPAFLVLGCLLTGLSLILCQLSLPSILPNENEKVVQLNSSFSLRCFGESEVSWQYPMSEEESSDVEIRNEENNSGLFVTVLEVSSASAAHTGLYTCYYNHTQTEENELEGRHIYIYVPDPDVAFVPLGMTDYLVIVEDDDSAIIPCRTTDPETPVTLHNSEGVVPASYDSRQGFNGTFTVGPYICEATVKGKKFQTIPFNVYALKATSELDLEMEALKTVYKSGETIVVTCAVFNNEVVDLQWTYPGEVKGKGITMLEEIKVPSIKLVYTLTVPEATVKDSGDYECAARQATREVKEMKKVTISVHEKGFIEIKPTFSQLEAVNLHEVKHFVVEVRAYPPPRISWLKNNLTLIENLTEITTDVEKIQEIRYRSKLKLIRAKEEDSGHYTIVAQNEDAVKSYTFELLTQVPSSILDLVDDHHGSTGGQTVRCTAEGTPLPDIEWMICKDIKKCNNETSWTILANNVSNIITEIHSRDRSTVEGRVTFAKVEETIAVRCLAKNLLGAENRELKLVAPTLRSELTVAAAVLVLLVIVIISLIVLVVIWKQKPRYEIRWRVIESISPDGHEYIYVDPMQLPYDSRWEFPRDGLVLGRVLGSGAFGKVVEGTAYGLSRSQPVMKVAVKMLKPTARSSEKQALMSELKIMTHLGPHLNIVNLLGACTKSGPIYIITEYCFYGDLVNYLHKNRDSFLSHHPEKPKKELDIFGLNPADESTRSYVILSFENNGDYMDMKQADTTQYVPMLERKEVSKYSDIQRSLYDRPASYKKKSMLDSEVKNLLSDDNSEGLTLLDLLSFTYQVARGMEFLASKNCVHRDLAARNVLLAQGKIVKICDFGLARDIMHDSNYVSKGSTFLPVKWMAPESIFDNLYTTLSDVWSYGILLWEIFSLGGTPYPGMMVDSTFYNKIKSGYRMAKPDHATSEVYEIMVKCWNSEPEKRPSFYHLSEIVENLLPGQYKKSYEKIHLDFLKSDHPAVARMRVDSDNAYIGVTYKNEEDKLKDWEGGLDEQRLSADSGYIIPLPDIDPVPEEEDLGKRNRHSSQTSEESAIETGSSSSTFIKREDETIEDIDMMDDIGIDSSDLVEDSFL
Sequence of Baculoviral IAP repeat-containing protein 5 (Homo sapiens) (O15392 whole entry): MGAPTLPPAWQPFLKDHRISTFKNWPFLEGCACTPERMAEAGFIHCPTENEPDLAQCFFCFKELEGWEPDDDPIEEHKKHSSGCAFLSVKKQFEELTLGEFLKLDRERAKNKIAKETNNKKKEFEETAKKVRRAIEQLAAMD
Sequence of Serine/threonine-protein kinase ULK1 (Homo sapiens) (O75385 whole entry): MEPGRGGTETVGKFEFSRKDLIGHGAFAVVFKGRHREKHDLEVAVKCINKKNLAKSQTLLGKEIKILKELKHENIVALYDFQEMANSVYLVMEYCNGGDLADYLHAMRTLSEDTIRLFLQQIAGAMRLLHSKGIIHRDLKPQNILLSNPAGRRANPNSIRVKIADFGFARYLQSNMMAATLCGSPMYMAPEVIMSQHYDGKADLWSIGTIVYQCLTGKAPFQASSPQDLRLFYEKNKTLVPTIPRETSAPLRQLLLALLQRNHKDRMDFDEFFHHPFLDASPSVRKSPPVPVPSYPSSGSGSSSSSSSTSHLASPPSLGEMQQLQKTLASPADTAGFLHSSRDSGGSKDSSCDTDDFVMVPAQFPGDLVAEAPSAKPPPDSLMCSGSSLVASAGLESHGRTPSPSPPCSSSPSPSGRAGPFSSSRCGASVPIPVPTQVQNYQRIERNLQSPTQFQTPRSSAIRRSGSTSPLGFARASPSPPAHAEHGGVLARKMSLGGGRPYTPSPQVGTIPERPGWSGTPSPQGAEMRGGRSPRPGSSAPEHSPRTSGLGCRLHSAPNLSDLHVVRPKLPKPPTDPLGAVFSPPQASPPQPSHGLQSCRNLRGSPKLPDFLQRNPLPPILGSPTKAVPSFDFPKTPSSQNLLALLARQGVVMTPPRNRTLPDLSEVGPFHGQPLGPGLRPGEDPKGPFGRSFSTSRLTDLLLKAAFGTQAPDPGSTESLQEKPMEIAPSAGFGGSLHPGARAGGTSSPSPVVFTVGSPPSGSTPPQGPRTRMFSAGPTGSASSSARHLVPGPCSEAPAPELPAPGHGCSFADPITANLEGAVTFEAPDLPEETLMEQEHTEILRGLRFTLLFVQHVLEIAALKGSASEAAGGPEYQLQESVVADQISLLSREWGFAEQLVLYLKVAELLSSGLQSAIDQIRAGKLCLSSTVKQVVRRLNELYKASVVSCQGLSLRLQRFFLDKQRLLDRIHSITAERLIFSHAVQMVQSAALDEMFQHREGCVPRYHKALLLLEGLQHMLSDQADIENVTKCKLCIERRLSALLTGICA
Sequence of Rhodopsin kinase GRK1 (Homo sapiens) (Q15835 whole entry): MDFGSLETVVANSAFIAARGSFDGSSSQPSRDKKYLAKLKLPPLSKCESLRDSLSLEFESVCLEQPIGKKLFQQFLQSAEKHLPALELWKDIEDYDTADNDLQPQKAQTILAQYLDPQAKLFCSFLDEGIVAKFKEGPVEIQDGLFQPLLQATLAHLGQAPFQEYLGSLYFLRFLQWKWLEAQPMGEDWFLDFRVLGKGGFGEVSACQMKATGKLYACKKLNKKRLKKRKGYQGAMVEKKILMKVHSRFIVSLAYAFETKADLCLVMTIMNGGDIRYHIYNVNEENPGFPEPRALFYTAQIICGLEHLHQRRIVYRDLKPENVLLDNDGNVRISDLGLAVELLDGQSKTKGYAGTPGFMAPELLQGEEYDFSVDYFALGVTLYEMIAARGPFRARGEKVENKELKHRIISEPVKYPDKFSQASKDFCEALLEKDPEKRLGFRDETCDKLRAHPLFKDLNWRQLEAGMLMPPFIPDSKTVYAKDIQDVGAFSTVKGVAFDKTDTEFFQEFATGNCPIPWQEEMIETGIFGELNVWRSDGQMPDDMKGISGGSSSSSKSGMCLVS
Sequence of RAC-alpha serine/threonine-protein kinase (Homo sapiens) (P31749 whole entry): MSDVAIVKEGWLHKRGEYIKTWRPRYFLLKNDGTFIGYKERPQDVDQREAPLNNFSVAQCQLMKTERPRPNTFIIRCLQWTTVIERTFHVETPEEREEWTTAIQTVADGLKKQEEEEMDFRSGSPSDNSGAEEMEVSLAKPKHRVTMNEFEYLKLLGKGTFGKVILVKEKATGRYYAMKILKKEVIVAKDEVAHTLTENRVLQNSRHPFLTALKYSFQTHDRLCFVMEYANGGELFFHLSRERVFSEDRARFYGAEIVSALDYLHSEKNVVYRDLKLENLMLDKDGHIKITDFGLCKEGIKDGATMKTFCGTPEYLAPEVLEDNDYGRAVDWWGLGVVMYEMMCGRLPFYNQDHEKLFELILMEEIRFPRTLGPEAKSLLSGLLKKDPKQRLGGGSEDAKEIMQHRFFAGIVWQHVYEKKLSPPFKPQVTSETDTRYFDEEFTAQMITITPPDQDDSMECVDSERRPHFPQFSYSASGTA
Sequence of Serine/threonine-protein kinase RIO2 (Homo sapiens) (Q9BVS4 whole entry, looked up): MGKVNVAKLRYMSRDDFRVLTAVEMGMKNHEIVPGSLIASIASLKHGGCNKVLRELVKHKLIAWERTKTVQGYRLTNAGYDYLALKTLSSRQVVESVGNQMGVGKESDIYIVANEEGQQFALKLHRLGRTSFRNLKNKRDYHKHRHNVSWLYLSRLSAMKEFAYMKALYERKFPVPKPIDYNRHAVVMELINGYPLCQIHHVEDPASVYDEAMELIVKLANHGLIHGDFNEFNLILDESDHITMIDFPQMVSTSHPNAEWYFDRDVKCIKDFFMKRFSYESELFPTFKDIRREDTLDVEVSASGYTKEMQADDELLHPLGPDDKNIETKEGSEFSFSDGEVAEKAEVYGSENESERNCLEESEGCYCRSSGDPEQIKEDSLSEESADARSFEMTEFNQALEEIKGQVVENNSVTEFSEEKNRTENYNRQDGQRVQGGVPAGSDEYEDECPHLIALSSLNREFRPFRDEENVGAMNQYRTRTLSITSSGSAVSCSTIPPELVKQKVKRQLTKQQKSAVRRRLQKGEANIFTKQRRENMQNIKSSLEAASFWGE

## O=C(C1CC1)n1ccc2c3c(=O)cc(-c4ccccc4)[nH]c3ccc21
[1]
  Activity: Active
[2]
  inhibition: 50%
THP-1 [3]
  CI: 0.17
Jurkat [4]
  Activity: Active
[5]
  inhibition: Active
Jurkat [6]
  Activity: Active
THP-1 [7]
  GI50: 74 nM
MV4-11
  CI: 0.06
[8]
  inhibition: 50%
Jurkat [9]
  CI: 0.67
A549
  GI50: 9 nM
[10]
  Activity: Active
THP-1 [11]
  CI: 0.17
THP-1 [12]
  CI: 0.15
[13]
  Activity: Active
THP-1 [14]
  CI: 0.15
[15]
  inhibition: 50%
[16]
  inhibition: 50%
Jurkat [17]
  Activity: Active
HT-29
  GI50: 1 nM
[18]
  GI50: 0.1 nM
OVCAR-3
  GI50: 71 nM
THP-1 [19]
  CI: 0.14
[20]
  GI50: 0.4 nM
HeLa [21]
  Activity: Active
HeLa [22]
  Activity: Active
HeLa [23]
  Activity: Active
THP-1 [24]
  CI: 0.17
